≈ marks a conversion by molar mass, not a printed value. Calls of active or inactive are those of the source. The rule behind the calls is not given here.
Columns and labels:
Escherichia coli = assay: Antibacterial activity against Escherichia coli CECT 99 up to 40 ug/mL by broth microdilution method; type: functional, organism-based
How it was run: (§1)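 Compounds are dissolved in DMSO. The minimal inhibitory concentration is estimated by broth microdilution.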

Candida albicans = assay: Antifungal activity against Candida albicans UBC1 up to 40 ug/mL by broth microdilution method; type: functional, organism-based
How it was run: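 The yeast is grown on Sabouraud agar at 37 °C. Compounds are dissolved in DMSO, and the minimal inhibitory concentration is estimated by broth microdilution.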

Bacillus cereus = assay: Antibacterial activity against Bacillus cereus CECT 496 up to 40 ug/mL by broth microdilution method; type: functional, organism-based; how it was run: as §1
Bacillus pumilus = assay: Antibacterial activity against Bacillus pumilus CECT 29 up to 40 ug/mL by broth microdilution method; type: functional, organism-based; how it was run: as §1
Pseudomonas aeruginosa = assay: Antibacterial activity against Pseudomonas aeruginosa AK 958 up to 40 ug/mL by broth microdilution method; type: functional, organism-based; how it was run: as §1
HeLa = assay: Cytotoxicity against human HeLa cells after 48 hrs by MTT assay; type: functional, cell-based
How it was run: (§2)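 Monolayers are cultured in DMEM with 5% fetal calf serum and 1% penicillin-streptomycin at 37 °C, 5% CO2 and 90% humidity. Exponentially growing cells (2 × 10^4 cells/well) are exposed to a range of compound concentrations for 48 h at 37 °C. Viability is read by colorimetric MTT reduction.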

[1] = test system: Mycolicibacterium smegmatis; assay: Antibacterial activity against Mycobacterium smegmatis CECT 3032 up to 40 ug/mL by broth microdilution method; type: functional, organism-based; how it was run: as §1
Bacillus subtilis = assay: Antibacterial activity against Bacillus subtilis CECT 39 up to 40 ug/mL by broth microdilution method; type: functional, organism-based; how it was run: as §1
Enterococcus faecalis = assay: Antibacterial activity against Enterococcus faecalis CECT 795 up to 40 ug/mL by broth microdilution method; type: functional, organism-based; how it was run: as §1
[2] = test system: Staphylococcus saprophyticus; assay: Antibacterial activity against Staphylococcus saprophyticus CECT 235 up to 40 ug/mL by broth microdilution method; type: functional, organism-based; how it was run: as §1
[3] = test system: Staphylococcus epidermidis; assay: Antibacterial activity against Staphylococcus epidermidis CECT 232 up to 40 ug/mL by broth microdilution method; type: functional, organism-based; how it was run: as §1
Vero = assay: Cytotoxicity against african green monkey Vero cells after 48 hrs by MTT assay; type: cell-based; conditions: Chlorocebus sabaeus; how it was run: as §2
Staphylococcus aureus = assay: Antibacterial activity against Staphylococcus aureus ATCC 6538 up to 40 ug/mL by broth microdilution method; type: functional, organism-based; how it was run: as §1
Priestia megaterium = assay: Antibacterial activity against Bacillus megaterium CECT 44 up to 40 ug/mL by broth microdilution method; type: functional, organism-based; how it was run: as §1
Proteus mirabilis = assay: Antibacterial activity against Proteus mirabilis CECT170 up to 40 ug/mL by broth microdilution method; type: functional, organism-based; how it was run: as §1
HEp-2 = assay: Cytotoxicity against human Hep2 cells after 48 hrs by MTT assay; type: functional, cell-based; conditions: HEp-2, 48 h; how it was run: as §2
Salmonella = assay: Antibacterial activity against Salmonella sp. CECT 456 up to 40 ug/mL by broth microdilution method; type: functional, organism-based; how it was run: as §1

| SMILES | Activity (Escherichia coli) | Activity (Candida albicans) | Activity (Bacillus cereus) | Activity (Bacillus pumilus) | Activity (Pseudomonas aeruginosa) | IC50 (HeLa) | Activity [1] | Activity (Bacillus subtilis) | Activity (Enterococcus faecalis) | Activity [2] | Activity [3] | IC50 (Vero) | Activity (Staphylococcus aureus) | Activity (Priestia megaterium) | Activity (Proteus mirabilis) | IC50 (HEp-2) | Activity (Salmonella) |
| --- | --- | --- | --- | --- | --- | --- | --- | --- | --- | --- | --- | --- | --- | --- | --- | --- | --- |
| CC(C)[C@@H]1CC[C@]2(C)CC[C@]3(C)[C@@H](CC[C@@H]4[C@@]5(C)CC[C@H](OC(=O)/C=C/c6ccc(O)c(O)c6)C(C)(C)[C@@H]5CC[C@]43C)[C@@H]12 | inactive | inactive | inactive | inactive | inactive | > 10 µg/mL | inactive | inactive | inactive | inactive | inactive | > 10 µg/mL | inactive | inactive | inactive | > 10 µg/mL | inactive |
| C=C(C)[C@@H]1CC[C@]2(CO)CC[C@]3(C)[C@@H](CC[C@@H]4[C@@]5(C)CCC(=O)C(C)(C)[C@@H]5[C@H](O)C[C@]43C)[C@@H]12 | inactive | inactive | inactive | inactive | inactive | > 10 µg/mL | inactive | inactive | inactive | inactive | inactive | > 10 µg/mL | inactive | inactive | inactive | > 10 µg/mL | inactive |
| C=C(CO)[C@@H]1CC[C@]2(CO)CC[C@]3(C)[C@@H](CC[C@@H]4[C@@]5(C)CCC(=O)C(C)(C)[C@@H]5CC[C@]43C)[C@@H]12 | inactive | inactive | inactive | inactive | inactive | 4 µg/mL (≈ 8.76 µM) | inactive | inactive | inactive | inactive | inactive | > 10 µg/mL | inactive | inactive | inactive | 7.1 µg/mL (≈ 15.5 µM) | inactive |
| C=C(C)[C@@H]1CC[C@]2(CO)CC[C@]3(C)[C@H](C[C@@H](O)[C@@H]4[C@@]5(C)CC[C@@H](O)C(C)(C)[C@@H]5CC[C@]43C)[C@@H]12 | inactive | inactive | inactive | inactive | inactive | > 10 µg/mL | inactive | inactive | inactive | inactive | inactive | > 10 µg/mL | inactive | inactive | inactive | > 10 µg/mL | inactive |
| C=C(C)[C@@H]1CC[C@]2(CO)CC[C@]3(C)[C@H](CC[C@@H]4[C@@]5(C)CC[C@H](O)C(C)(C)[C@@H]5[C@H](O)C[C@]43C)[C@@H]12 | inactive | – | inactive | inactive | inactive | > 10 µg/mL | inactive | inactive | inactive | inactive | inactive | > 10 µg/mL | inactive | inactive | inactive | > 10 µg/mL | inactive |
| C=C(C)[C@@H]1CC[C@]2(CO)CC[C@]3(C)[C@H](CC[C@@H]4[C@@]5(C)CC[C@H](OC(=O)/C=C/c6ccc(O)c(O)c6)C(C)(C)[C@@H]5CC[C@]43C)[C@@H]12 | inactive | inactive | inactive | inactive | inactive | > 10 µg/mL | inactive | inactive | inactive | inactive | inactive | > 10 µg/mL | inactive | inactive | inactive | > 10 µg/mL | inactive |
| C=C(C)[C@@H]1CC[C@]2(CO)CC[C@]3(C)[C@H](CC[C@@H]4[C@@]5(C)C=CC(=O)C(C)(C)[C@@H]5CC[C@]43C)[C@@H]12 | inactive | – | inactive | inactive | inactive | > 10 µg/mL | inactive | inactive | inactive | inactive | inactive | > 10 µg/mL | inactive | inactive | inactive | > 10 µg/mL | inactive |
| C=C(C)[C@@H]1CC[C@]2(C)CC[C@]3(C)[C@@H](CC[C@@H]4[C@@]5(C)[C@@H](O)C[C@@H](O)C(C)(C)[C@@H]5CC[C@]43C)[C@@H]12 | inactive | inactive | inactive | inactive | inactive | > 10 µg/mL | inactive | inactive | inactive | inactive | inactive | > 10 µg/mL | inactive | inactive | inactive | > 10 µg/mL | inactive |
| C=C(C)[C@@H]1CC[C@]2(CO)CC[C@]3(C)[C@H](CC[C@@H]4[C@@]5(C)CC[C@@H](O)C(C)(C)[C@@H]5CC[C@]43C)[C@@H]12 [3-EPI-BETULIN] | inactive | inactive | inactive | inactive | inactive | > 10 µg/mL | inactive | inactive | inactive | inactive | inactive | > 10 µg/mL | inactive | inactive | inactive | > 10 µg/mL | inactive |
| C=C(C)[C@@H]1CC[C@]2(CO)CC[C@]3(C)[C@H](CC[C@@H]4[C@@]5(C)CC[C@H](O)C(C)(C)[C@@H]5CC[C@]43C)[C@@H]12 [BETULIN] | inactive | inactive | inactive | inactive | inactive | > 10 µg/mL | inactive | inactive | inactive | inactive | inactive | > 10 µg/mL | inactive | inactive | inactive | > 10 µg/mL | inactive |
